The values below come from ChEMBL document CHEMBL2046400, “Design, synthesis and antitumor activities of novel bis-aryl ureas derivatives as Raf kinase inhibitors” (Bioorg Med Chem, 2012).

What is called IC50 is the concentration that gives 50% inhibition. A low value points to higher potency.

One assay relates to MDA-MB-231. In words: Antiproliferative activity against human MDA-MB-231 cells after 72 hrs by MTT assay. To be noted: MDA-MB-231, 72 h. Type of assay: functional, cell-based. The essentials: (§1)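 RPMI-1640 with 10% fetal calf serum, 37 °C, 5% CO₂, 95% humidity. Cells seeded at 5.0 × 10³/well and grown 24 h, then exposed 72 h to a range of compound concentrations. MTT (5 mg/ml solution) added for a further 4 h at 37 °C. Formazan crystals dissolved and absorbance read at 570 nm. Each compound tested three times per cell line. IC50 reported as mean ± SD of three independent experiments.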
(Tetrazolium dyes change colour on reduction, which living cells bring about.)
With `Cc1cccc(Cl)c1NC(=O)Nc1ccc(Oc2ccnc(-c3ncc(C(F)(F)F)[nH]3)c2)cc1`, half-maximal inhibition (IC50) was put at 76.6 µM.

With `COc1ccc(NC(=O)Nc2ccc(Oc3ccnc(-c4ncc(C(F)(F)F)[nH]4)c3)cc2)cc1`, the IC50 was found to be 95.4 µM.

`O=C(Nc1ccc(Oc2ccnc(-c3ncc(C(F)(F)F)[nH]3)c2)cc1)Nc1cccc(C(F)(F)F)c1` had an IC50 of 10.7 µM.

`O=C(Nc1ccc(Oc2ccnc(-c3ncc(C(F)(F)F)[nH]3)c2)cc1)Nc1ccc(F)c(Cl)c1` registered an IC50 of 11.3 µM.

Compound `O=C(Nc1ccc(Oc2ccnc(-c3ncc(C(F)(F)F)[nH]3)c2)cc1Cl)Nc1cc(C(F)(F)F)ccc1Cl` had an IC50 of 7.03 µM.

`O=C(Nc1ccc(F)c(C(F)(F)F)c1)Nc1ccc(Oc2ccnc(-c3ncc(C(F)(F)F)[nH]3)c2)cc1Cl` gave an IC50 of 8.21 µM.

On to `O=C(Nc1ccc(Oc2ccnc(-c3ncc(C(F)(F)F)[nH]3)c2)cc1)Nc1ccc(Cl)c(Cl)c1`, for which 2.03 µM corresponded to half-maximal inhibition (IC50).

For `O=C(Nc1ccc(Oc2ccnc(-c3ncc(C(F)(F)F)[nH]3)c2)cc1)Nc1cc(C(F)(F)F)ccc1Cl`, the IC50 is 7.83 µM.

In the case of `Cc1ccc(NC(=O)Nc2ccc(Oc3ccnc(-c4ncc(C(F)(F)F)[nH]4)c3)cc2Cl)cc1C(F)(F)F`, the IC50 was determined as 10.1 µM.

For `CNC(=O)c1cc(Oc2ccc(NC(=O)Nc3ccc(Cl)c(C(F)(F)F)c3)cc2)ccn1` [SORAFENIB], half-maximal inhibition (IC50) was put at 7.18 µM.

In the next assay the test system is SMMC-7721. Briefly: Antiproliferative activity against human SMMC7721 cells after 72 hrs by MTT assay. Type of assay: functional, cell-based. To be noted: SMMC-7721, 72 h. Put shortly:
as §1
The compound `Cc1cccc(Cl)c1NC(=O)Nc1ccc(Oc2ccnc(-c3ncc(C(F)(F)F)[nH]3)c2)cc1` gave an IC50 of 57.9 µM.

Consider `COc1ccc(NC(=O)Nc2ccc(Oc3ccnc(-c4ncc(C(F)(F)F)[nH]4)c3)cc2)cc1`, for which the IC50 was > 100 µM.

Compound `O=C(Nc1ccc(Oc2ccnc(-c3ncc(C(F)(F)F)[nH]3)c2)cc1)Nc1cccc(C(F)(F)F)c1` came in with an IC50 of 11.7 µM.

The compound `O=C(Nc1ccc(Oc2ccnc(-c3ncc(C(F)(F)F)[nH]3)c2)cc1)Nc1ccc(F)c(Cl)c1` yielded an IC50 of 9.69 µM.

`O=C(Nc1ccc(Oc2ccnc(-c3ncc(C(F)(F)F)[nH]3)c2)cc1Cl)Nc1cc(C(F)(F)F)ccc1Cl` showed an IC50 of 5.29 µM.

In turn, `O=C(Nc1ccc(F)c(C(F)(F)F)c1)Nc1ccc(Oc2ccnc(-c3ncc(C(F)(F)F)[nH]3)c2)cc1Cl` showed an IC50 of 5.72 µM.

`O=C(Nc1ccc(Oc2ccnc(-c3ncc(C(F)(F)F)[nH]3)c2)cc1)Nc1ccc(Cl)c(Cl)c1` displayed an IC50 of 3.06 µM.

`O=C(Nc1ccc(Oc2ccnc(-c3ncc(C(F)(F)F)[nH]3)c2)cc1)Nc1cc(C(F)(F)F)ccc1Cl` gave an IC50 of 6.84 µM.

`Cc1ccc(NC(=O)Nc2ccc(Oc3ccnc(-c4ncc(C(F)(F)F)[nH]4)c3)cc2Cl)cc1C(F)(F)F` gave an IC50 of 8.38 µM.

`CNC(=O)c1cc(Oc2ccc(NC(=O)Nc3ccc(Cl)c(C(F)(F)F)c3)cc2)ccn1` [SORAFENIB] registered an IC50 of 6.23 µM.

A further assay has as its system BGC-823. In words: Antiproliferative activity against human BGC823 cells after 72 hrs by MTT assay. To be noted: BGC-823, 72 h. Type of assay: functional, cell-based. The essentials: as §1
`Cc1cccc(Cl)c1NC(=O)Nc1ccc(Oc2ccnc(-c3ncc(C(F)(F)F)[nH]3)c2)cc1` showed an IC50 of 84 µM.

`COc1ccc(NC(=O)Nc2ccc(Oc3ccnc(-c4ncc(C(F)(F)F)[nH]4)c3)cc2)cc1`: the IC50 was > 100 µM.

`O=C(Nc1ccc(Oc2ccnc(-c3ncc(C(F)(F)F)[nH]3)c2)cc1)Nc1cccc(C(F)(F)F)c1` came in with an IC50 of 26.2 µM.

As to `O=C(Nc1ccc(Oc2ccnc(-c3ncc(C(F)(F)F)[nH]3)c2)cc1)Nc1ccc(F)c(Cl)c1`, it took 15.7 µM to reach half-maximal inhibition (IC50).

For `O=C(Nc1ccc(Oc2ccnc(-c3ncc(C(F)(F)F)[nH]3)c2)cc1Cl)Nc1cc(C(F)(F)F)ccc1Cl`, inhibition was half-maximal at 14.2 µM (IC50).

Turning to `O=C(Nc1ccc(F)c(C(F)(F)F)c1)Nc1ccc(Oc2ccnc(-c3ncc(C(F)(F)F)[nH]3)c2)cc1Cl`, half-maximal inhibition (IC50) was put at 17.7 µM.

Turning to `O=C(Nc1ccc(Oc2ccnc(-c3ncc(C(F)(F)F)[nH]3)c2)cc1)Nc1ccc(Cl)c(Cl)c1`, inhibition was half-maximal at 10.7 µM (IC50).

As to `O=C(Nc1ccc(Oc2ccnc(-c3ncc(C(F)(F)F)[nH]3)c2)cc1)Nc1cc(C(F)(F)F)ccc1Cl`, it took 18.4 µM to reach half-maximal inhibition (IC50).

Compound `Cc1ccc(NC(=O)Nc2ccc(Oc3ccnc(-c4ncc(C(F)(F)F)[nH]4)c3)cc2Cl)cc1C(F)(F)F` returned an IC50 of 33.4 µM.

`CNC(=O)c1cc(Oc2ccc(NC(=O)Nc3ccc(Cl)c(C(F)(F)F)c3)cc2)ccn1` [SORAFENIB] displayed an IC50 of 10.9 µM.

The target in a further assay is RAF proto-oncogene serine/threonine-protein kinase (Homo sapiens, UniProt P04049). Briefly: Inhibition of C-Raf kinase-mediated phosphorylation of Mek using [33P]gammaATP after 20 mins by scintillation counting.
Chain of RAF proto-oncogene serine/threonine-protein kinase (P04049 whole entry): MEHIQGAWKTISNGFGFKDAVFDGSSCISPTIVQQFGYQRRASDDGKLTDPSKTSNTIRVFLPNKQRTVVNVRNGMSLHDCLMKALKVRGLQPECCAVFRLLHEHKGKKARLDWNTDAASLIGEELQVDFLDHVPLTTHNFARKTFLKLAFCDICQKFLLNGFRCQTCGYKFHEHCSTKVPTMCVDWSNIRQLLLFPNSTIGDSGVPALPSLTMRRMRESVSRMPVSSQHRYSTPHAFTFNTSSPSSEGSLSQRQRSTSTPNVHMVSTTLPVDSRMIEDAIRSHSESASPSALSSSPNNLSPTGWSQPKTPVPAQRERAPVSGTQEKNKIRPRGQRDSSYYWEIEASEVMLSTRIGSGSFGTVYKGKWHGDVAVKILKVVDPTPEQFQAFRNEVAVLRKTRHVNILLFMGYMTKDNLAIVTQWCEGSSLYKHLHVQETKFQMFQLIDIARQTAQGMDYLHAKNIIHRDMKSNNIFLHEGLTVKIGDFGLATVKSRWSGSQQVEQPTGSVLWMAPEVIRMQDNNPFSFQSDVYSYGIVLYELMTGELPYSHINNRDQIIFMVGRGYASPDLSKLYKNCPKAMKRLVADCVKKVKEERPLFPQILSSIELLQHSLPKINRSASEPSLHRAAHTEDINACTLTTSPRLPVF
Conditions: not given
Put shortly:
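The reaction was started with [γ-³³P]ATP (about 500 cpm/pmol) and run 20 min at 30 °C. It was then spotted onto a phosphocellulose mat, washed in 1% phosphoric acid, and counted by scintillation.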
Compound `Cc1cccc(Cl)c1NC(=O)Nc1ccc(Oc2ccnc(-c3ncc(C(F)(F)F)[nH]3)c2)cc1` showed an IC50 of 0.12 µM.

`O=C(Nc1ccc(Oc2ccnc(-c3ncc(C(F)(F)F)[nH]3)c2)cc1)Nc1cccc(C(F)(F)F)c1` yielded an IC50 of 0.0878 µM.

For the compound `O=C(Nc1ccc(Oc2ccnc(-c3ncc(C(F)(F)F)[nH]3)c2)cc1)Nc1ccc(F)c(Cl)c1`, 0.0692 µM corresponded to half-maximal inhibition (IC50).

As to `O=C(Nc1ccc(Oc2ccnc(-c3ncc(C(F)(F)F)[nH]3)c2)cc1Cl)Nc1cc(C(F)(F)F)ccc1Cl`, the midpoint of inhibition, the IC50, lay at 0.0359 µM.

For the compound `O=C(Nc1ccc(F)c(C(F)(F)F)c1)Nc1ccc(Oc2ccnc(-c3ncc(C(F)(F)F)[nH]3)c2)cc1Cl`, the IC50 came to 0.0777 µM.

On to `O=C(Nc1ccc(Oc2ccnc(-c3ncc(C(F)(F)F)[nH]3)c2)cc1)Nc1ccc(Cl)c(Cl)c1`, for which the IC50 is 0.0131 µM.

For the compound `O=C(Nc1ccc(Oc2ccnc(-c3ncc(C(F)(F)F)[nH]3)c2)cc1)Nc1cc(C(F)(F)F)ccc1Cl`, inhibition was half-maximal at 0.0759 µM (IC50).

In turn, `Cc1ccc(NC(=O)Nc2ccc(Oc3ccnc(-c4ncc(C(F)(F)F)[nH]4)c3)cc2Cl)cc1C(F)(F)F` returned an IC50 of 0.0467 µM.
